Reference: ChEMBL document CHEMBL5678817, “FTBMT, a Novel and Selective GPR52 Agonist, Demonstrates Antipsychotic-Like and Procognitive Effects in Rodents, Revealing a Potential Therapeutic Agent for Schizophrenia” (J Pharmacol Exp Ther, 2017)
The source made the active and inactive calls. The rule behind the calls is not given here.

Tests used:
[1] = biological target: Polyunsaturated fatty acid 5-lipoxygenase (Homo sapiens) (UniProt P09917); test: Inhibition of […] (unknown origin) at 10 uM relative to control
Procedure, shortened: (§1)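 Enzyme activity assays from the same 98-target biochemical panel. Single test concentration of 10 µM. Read-out is % inhibition of enzyme activity relative to control; negative percentages indicate activation of the enzyme.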

[2] = biological target: MAO-A (amine oxidase [flavin-containing] A) (Homo sapiens, UniProt P21397); test: Inhibition of MAO-A (unknown origin) at 10 uM relative to control; procedure, shortened: as §1
[3] = biological target: Estrogen receptor (Homo sapiens) (UniProt P03372); test: Inhibition of Estrogen ERalpha receptor (unknown origin) at 10 uM relative to control
Procedure, shortened: (§2)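 Part of a 98-target external biochemical selectivity panel that used radioligand/receptor binding-type assays. Compound tested once at 10 µM. Results are reported as % inhibition versus control; negative values mean stimulation of receptor activity.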

[4] = biological target: Muscarinic acetylcholine receptor M3 (Homo sapiens) (UniProt P20309); test: Inhibition of Muscarinic M3 receptor (unknown origin) at 10 uM relative to control; procedure, shortened: as §2
[5] = biological target: Adenosine receptor A1 (Homo sapiens) (UniProt P30542); test: Inhibition of Adenosine A1 receptor (unknown origin) at 10 uM relative to control
Procedure, shortened: (§3)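 Single-point screen at 10 μM across receptor, ion channel and enzyme binding or activity assays. Expressed as percent inhibition versus control; negative values denote stimulation.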

[6] = biological target: G-protein coupled receptor 52 (Mus musculus, UniProt P0C5J4); test: Agonist activity at mouse GPR52 expressed in CHO cells assessed as increase in intracellular cAMP level incubated for 30 mins by Alphascreen assay; assay type: functional, cell-based
Procedure, shortened: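 CHO cells stably expressing human, mouse or rat GPR52, plus naïve CHO cells, at 10,000 cells/well. Stimulated in cAMP assay buffer for 30 min at 37 °C. Intracellular cAMP read by AlphaScreen.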

[7] = biological target: Phosphodiesterase 6 (Homo sapiens) (UniProt Q13956+P18545+P35913+O43924+P16499+P51160); test: Inhibition of PDE6 (unknown origin) at 10 uM relative to control; assay type: protein assay; procedure, shortened: as §1
Mus musculus [8] = test: Antipsychotic activity in C57BL/6N mouse assessed as increase in c-fos positive cells in entorhinal cortex at 30 mg/kg, po measured for 2 hrs by immunohistochemistry analysis; assay type: functional, organism-based
Mus musculus [9] = test: Antipsychotic activity in GPR52 knockout mouse assessed as increase in phosphorylated CREB level in striatum at 30 mg/kg, po incubated for 60 mins by ELISA analysis; assay type: functional, organism-based
Homo sapiens [10] = species: Homo sapiens; test: Inhibition of Sigma receptor (unknown origin) at 10 uM relative to control; procedure, shortened: as §2
[11] = biological target: Collagenase 3 (Homo sapiens) (UniProt P45452); test: Inhibition of MMP13 (unknown origin) at 10 uM relative to control; procedure, shortened: as §1
[12] = biological target: Progesterone receptor (Homo sapiens) (UniProt P06401); test: Inhibition of Progesterone receptor (unknown origin) at 10 uM relative to control; procedure, shortened: as §2
[13] = biological target: GABA-A receptor; anion channel (Homo sapiens) (UniProt P14867+P47870+P18507+P28472+P48169+Q99928+Q9UN88+P34903+O00591+O14764+Q8N1C3+P18505+P78334+P47869+P31644+Q16445); test: Inhibition of GABAA receptor (unknown origin) at 10 uM in presence of muscimol relative to control; assay type: protein-complex assay; procedure, shortened: as §2
[14] = biological target: Sodium-dependent noradrenaline transporter (Homo sapiens) (UniProt P23975); test: Inhibition of Norepinephrine transporter (unknown origin) at 10 uM relative to control; procedure, shortened: as §2
[15] = biological target: MAO-B (amine oxidase [flavin-containing] B) (Homo sapiens, UniProt P27338); test: Inhibition of MAO-B (unknown origin) at 10 uM relative to control; procedure, shortened: as §1
Homo sapiens [16] = species: Homo sapiens; test: Inhibition of Imidazoline I2 receptor (unknown origin) at 10 uM relative to control; procedure, shortened: as §2
[17] = biological target: Alpha-1A adrenergic receptor (Homo sapiens) (UniProt P35348); test: Inhibition of Adrenergic alpha1 receptor (unknown origin) at 10 uM relative to control; procedure, shortened: as §3
[18] = biological target: Neuromedin-K receptor (Homo sapiens) (UniProt P29371); test: Inhibition of Tachykinin NK3 receptor (unknown origin) at 10 uM relative to control
Procedure, shortened: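 Binding and enzyme panel run by an outside contractor against receptors, ion channels and enzymes. Each assay used a single 10 μM test concentration, and results are expressed as percent inhibition. A negative value means stimulation of receptor activity or activation of enzyme activity.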

[19] = biological target: cAMP-dependent protein kinase (PKA) (Homo sapiens) (UniProt P22694+P17612+P22612); test: Inhibition of Protein kinase A (unknown origin) at 10 uM relative to control; assay type: protein assay; procedure, shortened: as §1
[20] = biological target: Glutamate [NMDA] receptor (Homo sapiens) (UniProt Q05586+Q12879+Q13224+O15399+O60391+Q14957+Q8TCU5); test: Inhibition of Glutamate NMDA receptor (unknown origin) at 10 uM in presence of phencyclidine to control; assay type: protein-complex assay; procedure, shortened: as §2
Rattus norvegicus = test: Pro-cognitive activity in Long-Evans rat assessed as discrimination index at 3 to 10 mg/kg, po measured after 3 mins by NORT test; assay type: functional, organism-based; settings: dose 3-10 mg/kg
Procedure, shortened: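 Male Long-Evans rats (7 weeks) were habituated to a 40 × 40 × 50 cm box for 10 min. The acquisition trial was 3 min with two identical objects. Oral dosing at 3 or 10 mg/kg followed immediately after acquisition. The 3-min retention trial, with one familiar and one novel object, ran 48 h later. Exploration was hand-scored by a blinded scorer, and NDI = novel/total × 100. n = 10.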

Mus musculus [21] = test: Antipsychotic activity in po dosed ICR mouse assessed as inhibition of MK-801-induced hyperactivity pretreated with compound for 1 hr followed by MK-801 addition and measured after 90 mins; assay type: functional, organism-based; settings: dose 3-30 mg/kg, time 150.0 min
Procedure, shortened: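 Male ICR mice (7–8 weeks) habituated >60 min in individual cages with activity monitors. Oral dosing at 3–30 mg/kg or vehicle 60 min before MK-801 (0.2 mg/kg s.c.) or vehicle. Activity counted for 60 min pretreatment and 90 min after MK-801; n = 9–10.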

[22] = biological target: Small conductance calcium-activated potassium channel protein 2 (Homo sapiens) (UniProt Q9H2S1); test: Inhibition of SKCA2 (unknown origin) at 10 uM relative to control; procedure, shortened: as §2
Homo sapiens [23] = species: Homo sapiens; test: Inhibition of Calcium channel N-type (unknown origin) at 10 uM relative to control; procedure, shortened: as §3
[24] = biological target: G protein-coupled receptor 52 (Rattus norvegicus) (UniProt A0A8I5ZQK1); test: Agonist activity at GPR52 in rat Striatal neuron assessed as increase in NMDA-stimulated GABA release […] followed by NMDA-stimulation and measured after 20 mins by scintillation counter analysis; assay type: cell-based; settings: filed as agonist, time 60.0 min
[25] = biological target: Muscarinic acetylcholine receptor M1 (Homo sapiens) (UniProt P11229); test: Inhibition of Muscarinic M1 receptor (unknown origin) at 10 uM relative to control; procedure, shortened: as §2
Mus musculus [26] = test: Pro-cognitive activity in C57BL/6N mouse assessed as increase in c-fos gene expression in hippocampus at 3 to 30 mg/kg, po measured after 2 hrs […]; assay type: functional, organism-based; settings: dose 3-30 mg/kg

MAO-A (amine oxidase [flavin-containing] A), sequence (P21397 whole entry): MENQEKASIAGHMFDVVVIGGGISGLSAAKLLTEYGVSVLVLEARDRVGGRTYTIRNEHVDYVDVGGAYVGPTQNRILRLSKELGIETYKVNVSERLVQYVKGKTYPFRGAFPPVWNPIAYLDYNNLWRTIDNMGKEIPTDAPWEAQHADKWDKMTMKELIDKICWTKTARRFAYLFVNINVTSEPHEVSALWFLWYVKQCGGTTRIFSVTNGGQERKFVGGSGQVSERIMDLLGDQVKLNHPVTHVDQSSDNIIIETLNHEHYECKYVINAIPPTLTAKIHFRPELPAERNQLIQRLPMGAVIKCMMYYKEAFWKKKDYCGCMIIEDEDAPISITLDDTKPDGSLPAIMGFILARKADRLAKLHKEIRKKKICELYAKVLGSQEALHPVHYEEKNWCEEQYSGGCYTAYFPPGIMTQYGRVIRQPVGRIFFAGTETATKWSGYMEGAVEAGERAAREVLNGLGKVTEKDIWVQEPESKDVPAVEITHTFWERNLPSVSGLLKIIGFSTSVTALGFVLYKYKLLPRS
Muscarinic acetylcholine receptor M3 (Homo sapiens), sequence (P20309 whole entry, looked up): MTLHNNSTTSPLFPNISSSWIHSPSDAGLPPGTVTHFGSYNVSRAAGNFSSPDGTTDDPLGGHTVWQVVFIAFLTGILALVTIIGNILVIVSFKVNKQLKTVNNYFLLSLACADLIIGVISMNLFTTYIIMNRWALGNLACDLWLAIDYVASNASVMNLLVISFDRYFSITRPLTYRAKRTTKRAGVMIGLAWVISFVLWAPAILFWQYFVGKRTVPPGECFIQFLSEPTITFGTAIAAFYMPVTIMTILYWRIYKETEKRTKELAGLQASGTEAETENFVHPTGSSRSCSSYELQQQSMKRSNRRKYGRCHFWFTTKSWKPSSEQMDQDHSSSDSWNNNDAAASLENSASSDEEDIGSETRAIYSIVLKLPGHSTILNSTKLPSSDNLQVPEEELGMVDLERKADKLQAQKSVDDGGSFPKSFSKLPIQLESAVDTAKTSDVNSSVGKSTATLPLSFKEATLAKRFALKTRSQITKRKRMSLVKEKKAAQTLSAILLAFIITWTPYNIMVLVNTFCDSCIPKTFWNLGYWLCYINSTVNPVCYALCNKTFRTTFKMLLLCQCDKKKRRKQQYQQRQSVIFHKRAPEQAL
Neuromedin-K receptor (Homo sapiens), sequence (P29371 whole entry): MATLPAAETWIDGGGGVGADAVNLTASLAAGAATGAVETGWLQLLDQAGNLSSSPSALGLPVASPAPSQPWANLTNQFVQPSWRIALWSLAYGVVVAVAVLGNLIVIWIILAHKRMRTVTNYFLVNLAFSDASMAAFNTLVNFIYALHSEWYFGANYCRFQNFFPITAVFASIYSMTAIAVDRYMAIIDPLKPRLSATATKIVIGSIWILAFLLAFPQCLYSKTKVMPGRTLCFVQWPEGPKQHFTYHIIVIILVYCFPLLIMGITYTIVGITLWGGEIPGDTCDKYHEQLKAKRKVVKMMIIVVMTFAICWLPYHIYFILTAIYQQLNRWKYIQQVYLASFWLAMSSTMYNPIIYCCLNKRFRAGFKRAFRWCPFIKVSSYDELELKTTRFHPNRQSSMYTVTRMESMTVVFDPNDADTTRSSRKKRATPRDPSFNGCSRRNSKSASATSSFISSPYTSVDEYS
Progesterone receptor (Homo sapiens), sequence (P06401 whole entry): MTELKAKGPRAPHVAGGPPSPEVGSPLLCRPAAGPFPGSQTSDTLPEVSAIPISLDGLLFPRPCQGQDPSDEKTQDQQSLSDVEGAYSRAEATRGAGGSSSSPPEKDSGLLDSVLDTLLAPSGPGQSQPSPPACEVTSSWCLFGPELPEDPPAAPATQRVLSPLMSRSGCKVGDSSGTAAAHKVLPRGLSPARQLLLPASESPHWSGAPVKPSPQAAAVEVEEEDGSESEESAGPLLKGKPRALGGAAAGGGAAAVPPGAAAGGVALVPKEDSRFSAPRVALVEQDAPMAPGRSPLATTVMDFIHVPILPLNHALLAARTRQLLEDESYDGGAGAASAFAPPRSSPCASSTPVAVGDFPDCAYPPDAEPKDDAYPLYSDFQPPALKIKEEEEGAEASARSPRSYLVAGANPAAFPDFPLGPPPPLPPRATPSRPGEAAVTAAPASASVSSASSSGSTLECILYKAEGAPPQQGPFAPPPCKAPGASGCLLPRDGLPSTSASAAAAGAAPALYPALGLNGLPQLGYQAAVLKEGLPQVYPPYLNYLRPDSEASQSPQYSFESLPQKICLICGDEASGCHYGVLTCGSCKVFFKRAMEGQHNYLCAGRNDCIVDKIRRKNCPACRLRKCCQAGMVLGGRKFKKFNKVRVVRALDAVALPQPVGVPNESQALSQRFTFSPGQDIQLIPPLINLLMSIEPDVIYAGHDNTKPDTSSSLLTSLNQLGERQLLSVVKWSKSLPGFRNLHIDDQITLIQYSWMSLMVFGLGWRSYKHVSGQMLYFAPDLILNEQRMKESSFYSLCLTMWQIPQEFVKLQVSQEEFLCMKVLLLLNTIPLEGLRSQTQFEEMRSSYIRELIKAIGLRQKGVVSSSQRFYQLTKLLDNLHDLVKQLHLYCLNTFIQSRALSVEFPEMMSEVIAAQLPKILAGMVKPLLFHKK
Sodium-dependent noradrenaline transporter (Homo sapiens), sequence (P23975 whole entry): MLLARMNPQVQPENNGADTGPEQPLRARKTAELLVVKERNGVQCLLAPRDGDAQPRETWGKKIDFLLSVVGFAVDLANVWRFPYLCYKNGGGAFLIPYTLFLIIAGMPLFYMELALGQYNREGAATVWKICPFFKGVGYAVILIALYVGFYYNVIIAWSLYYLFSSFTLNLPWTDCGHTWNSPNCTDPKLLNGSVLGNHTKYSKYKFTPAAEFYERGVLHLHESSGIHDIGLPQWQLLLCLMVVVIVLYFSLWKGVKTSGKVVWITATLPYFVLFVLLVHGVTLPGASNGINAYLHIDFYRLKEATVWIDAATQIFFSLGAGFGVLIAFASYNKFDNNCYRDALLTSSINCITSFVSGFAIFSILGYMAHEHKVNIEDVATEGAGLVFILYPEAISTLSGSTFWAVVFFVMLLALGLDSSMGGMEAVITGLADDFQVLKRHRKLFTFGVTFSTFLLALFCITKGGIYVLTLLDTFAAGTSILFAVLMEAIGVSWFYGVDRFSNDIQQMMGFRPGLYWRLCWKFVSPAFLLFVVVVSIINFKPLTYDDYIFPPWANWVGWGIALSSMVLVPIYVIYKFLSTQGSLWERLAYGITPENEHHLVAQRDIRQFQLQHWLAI
Alpha-1A adrenergic receptor (Homo sapiens), sequence (P35348 whole entry): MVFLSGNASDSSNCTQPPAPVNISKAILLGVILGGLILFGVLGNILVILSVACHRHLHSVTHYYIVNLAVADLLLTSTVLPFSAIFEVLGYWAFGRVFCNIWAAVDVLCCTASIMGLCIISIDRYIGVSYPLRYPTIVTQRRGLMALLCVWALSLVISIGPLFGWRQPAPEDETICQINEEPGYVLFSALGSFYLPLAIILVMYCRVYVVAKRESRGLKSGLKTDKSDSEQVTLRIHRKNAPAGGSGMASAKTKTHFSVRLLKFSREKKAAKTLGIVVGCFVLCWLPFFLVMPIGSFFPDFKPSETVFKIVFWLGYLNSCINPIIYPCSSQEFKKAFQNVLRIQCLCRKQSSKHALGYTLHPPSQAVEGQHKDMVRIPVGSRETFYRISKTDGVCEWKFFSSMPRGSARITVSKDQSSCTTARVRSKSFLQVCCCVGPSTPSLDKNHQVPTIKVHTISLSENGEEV
Estrogen receptor (Homo sapiens), sequence (P03372 whole entry): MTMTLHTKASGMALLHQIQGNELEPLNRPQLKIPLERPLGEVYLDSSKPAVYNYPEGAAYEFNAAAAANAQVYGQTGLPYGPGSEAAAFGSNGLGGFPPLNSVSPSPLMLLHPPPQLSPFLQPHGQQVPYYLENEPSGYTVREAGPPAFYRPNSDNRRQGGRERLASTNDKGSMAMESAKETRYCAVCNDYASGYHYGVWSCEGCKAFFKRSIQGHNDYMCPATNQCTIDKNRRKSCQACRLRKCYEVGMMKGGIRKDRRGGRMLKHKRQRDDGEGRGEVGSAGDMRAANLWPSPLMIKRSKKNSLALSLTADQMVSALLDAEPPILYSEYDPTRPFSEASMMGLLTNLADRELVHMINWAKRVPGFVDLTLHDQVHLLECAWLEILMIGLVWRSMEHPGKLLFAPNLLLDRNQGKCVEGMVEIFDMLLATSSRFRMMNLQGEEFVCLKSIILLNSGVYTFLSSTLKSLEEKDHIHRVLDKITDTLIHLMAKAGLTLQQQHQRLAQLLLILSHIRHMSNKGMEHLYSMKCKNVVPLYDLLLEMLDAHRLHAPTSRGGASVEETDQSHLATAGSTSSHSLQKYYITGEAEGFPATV
G-protein coupled receptor 52, sequence (P0C5J4 whole entry): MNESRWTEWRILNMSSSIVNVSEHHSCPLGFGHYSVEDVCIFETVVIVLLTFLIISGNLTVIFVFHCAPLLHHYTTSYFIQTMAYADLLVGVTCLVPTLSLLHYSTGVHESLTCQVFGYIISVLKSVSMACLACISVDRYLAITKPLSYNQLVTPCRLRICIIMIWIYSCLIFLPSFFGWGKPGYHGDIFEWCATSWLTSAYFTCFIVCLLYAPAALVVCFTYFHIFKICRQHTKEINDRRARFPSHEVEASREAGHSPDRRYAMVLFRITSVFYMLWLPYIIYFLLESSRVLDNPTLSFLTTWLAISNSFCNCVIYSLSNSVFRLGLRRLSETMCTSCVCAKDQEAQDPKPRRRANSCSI
Muscarinic acetylcholine receptor M1 (Homo sapiens), sequence (P11229 whole entry): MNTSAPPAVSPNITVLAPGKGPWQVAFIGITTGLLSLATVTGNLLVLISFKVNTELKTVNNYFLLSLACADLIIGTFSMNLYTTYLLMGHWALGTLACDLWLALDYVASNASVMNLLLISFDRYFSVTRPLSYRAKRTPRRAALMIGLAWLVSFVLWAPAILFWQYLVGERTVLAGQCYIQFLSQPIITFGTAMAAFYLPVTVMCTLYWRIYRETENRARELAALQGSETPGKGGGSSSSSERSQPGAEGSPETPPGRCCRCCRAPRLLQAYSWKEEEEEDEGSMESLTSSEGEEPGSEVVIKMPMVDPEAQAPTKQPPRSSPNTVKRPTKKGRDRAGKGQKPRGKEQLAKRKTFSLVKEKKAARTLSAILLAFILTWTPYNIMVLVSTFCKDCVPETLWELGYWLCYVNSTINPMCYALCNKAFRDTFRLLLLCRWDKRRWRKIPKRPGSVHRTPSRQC

Cc1cc(-n2nc(Cc3cc(F)cc(C(F)(F)F)c3)nc2C)ccc1C(N)=O [TP-024]
inhibition [1]: -5% | inhibition at 10 µM [2]: 6% | inhibition [3]: -9% | inhibition [4]: -6% | inhibition [5]: 33% | EC50 [6]: 141 nM | inhibition [7]: 17% | Activity (Mus musculus [8]): Active | Activity (Mus musculus [9]): inactive | inhibition (Homo sapiens [10]): 28% | inhibition [11]: 1% | inhibition [12]: 4% | inhibition [13]: -1% | inhibition [14]: 10% | inhibition at 10 µM [15]: 26% | inhibition (Homo sapiens [16]): 6% | inhibition [17]: 3% | inhibition [18]: 20% | inhibition [19]: 17% | inhibition [20]: 4% | Activity (Rattus norvegicus): Active | Activity (Mus musculus [21]): Dose-Dependent Effect | inhibition [22]: -1% | inhibition (Homo sapiens [23]): -9% | Activity [24]: Active | inhibition [25]: 4% | Activity (Mus musculus [26]): Active
